PP5 primary: PP5 phosphatase inhibitors, primary screen, biochemical, fluorescence; inhibition, % at 6.7 µM; hit rate 0.18% among 320,000; purified PP5c, OMFP substrate fluorescence;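 active = inhibition above the campaign's mean inhibition across all tested compounds plus 3 SD, cut at about 9.5% in these data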;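 note: 0% = DMSO only and 100% = 100 µM cantharidin control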
HCV core dimer: inhibitors of HCV core protein dimerization, primary screen, biochemical, TR-FRET, high-throughput. TR-FRET GST/Flag-core106 dimerization, 1536-well. inhibition, % at 5 µM. hit rate 0.33% among 300,000;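 active = inhibition above the mean of all tested compounds plus 3 SD, set per screening campaign, cut at about 45% in these data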
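Assay system – GST-tagged and Flag-tagged HCV core protein residues 1-106 · Quantity – core106 proteins, GST 13.5 nM and Flag 17 nM · Benchmarks – unlabelled core106 and no-GST-core106 wells · Read-out basis – percent inhibition of core106 dimerization signal · Detection – time-resolved FRET, ex 340 nm, em 617 and 671 nm · Schedule – 4 h at 22.5 °C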
ZTA counter: ZTA (EBV) inhibition in EBNA-1 counter-screen; P03206; ZTA-DNA binding, fluorescence polarization; inhibition, % at 11 µM; hit rate 0.15% among 320,000; AID 2234; in the data active = inhibition above about 33%
EBNA-1 inh: EBNA-1 DNA-binding inhibitors, primary screen, biochemical, fluorescence polarization; AID 1950, 2009; hit rate 0.34% among 300,000; inhibition, % at 14.8 µM; in the data active = inhibition above about 28%
PP1 counter: PP1-alpha phosphatase inhibitors, primary screen, counter-screen for PP5 inhibitor project, biochemical, fluorescence, OMFP substrate, single point; Serine/threonine-protein phosphatase PP1-alpha catalytic subunit (Homo sapiens), P62136; purified PP1alpha; inhibition, % at 6.7 µM; hit rate 0.9% among 320,000; AID 2235, 2010;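 active = inhibition above the mean inhibition of all tested compounds plus 3 SD, computed separately for each screening campaign, cut at about 15% in these data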
Target sequence (P62136 whole entry, looked up): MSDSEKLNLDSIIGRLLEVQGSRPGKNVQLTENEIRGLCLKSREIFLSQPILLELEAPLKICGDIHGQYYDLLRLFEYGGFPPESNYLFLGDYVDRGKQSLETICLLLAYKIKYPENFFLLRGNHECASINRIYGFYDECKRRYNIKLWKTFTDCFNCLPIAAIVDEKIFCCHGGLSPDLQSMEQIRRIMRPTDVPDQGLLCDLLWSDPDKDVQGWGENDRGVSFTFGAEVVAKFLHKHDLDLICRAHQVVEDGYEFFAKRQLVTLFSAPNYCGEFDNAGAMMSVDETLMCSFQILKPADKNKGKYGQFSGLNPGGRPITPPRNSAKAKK
PP1 inh confirm: PP1 phosphatase inhibitors, confirmation, biochemical, fluorescence, OMFP substrate, triplicate; hit rate 52% among 1,900; inhibition, % at 6.7 µM; purified PP1alpha; shares compounds with PP1 counter;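 active = mean PP1 inhibition above a set limit taken from the earlier primary screen, cut at about 15% in these data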
PP5 counter: PP5 phosphatase inhibition by PP1 hits, confirmation, counter-screen for PP1 inhibitor project, biochemical, fluorescence, triplicate | hit rate 4% among 1,900 | shares compounds with PP1 counter | purified PP5c, OMFP fluorescence | AID 2360, 2010 | inhibition, % at 6.7 µM;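 active = mean PP5 inhibition over triplicate wells above about 9.5% taken from the earlier PP1 screen, limit read from the data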
Numbers without * were called inactive. Shown are actives, neighbours in structure and some others; about 1.7% of the full set was active somewhere.

`COc1ccc2nc3cc(Cl)ccc3c(Nc3cc(CN4CCCC4)c(O)c(CN4CCCC4)c3)c2n1` gave PP5 primary 8.2, HCV core dimer -41.8, ZTA counter -18.6, EBNA-1 inh 2.4, PP1 counter 32.4*, PP1 inh confirm 1.2 and PP5 counter -0.9.
For CCCC(=O)NC(c1ccc(Cl)cc1)c1ccc2cccnc2c1O (stereo not given) the results were PP5 primary 3.9, HCV core dimer 6.0, ZTA counter -3.8, EBNA-1 inh 5.5, PP1 counter 23.0*, PP1 inh confirm 20.2* and PP5 counter -4.5.
`Cc1ccc(-c2cc(=O)c3cc(Cl)ccc3[nH]2)cc1` gave PP5 primary 1.7, HCV core dimer 1.5, ZTA counter 12.0, EBNA-1 inh -0.4 and PP1 counter -3.2.
`C(#CC1CCCC1)c1ccc2c(c1)COc1c3ccccc3nn1-2` gave PP5 primary -4.1, HCV core dimer -7.1, ZTA counter -9.7, EBNA-1 inh -0.5 and PP1 counter -3.6.
Screening COc1ccc(CCN=C(C)C2=C(O)C(c3ccccc3)OC2=O)cc1OC (stereo not given) returned PP5 primary -0.6, HCV core dimer 1.9, ZTA counter 5.8, EBNA-1 inh -4.3 and PP1 counter -4.8.
Screening C=C(C)C(=O)Nc1cccc(C2=NOC3(C2)C[C@@H](C(N)=O)N(C(=O)C2(C)CC2)C3)c1 (stereo not given in full) returned PP5 primary 1.7, HCV core dimer -206.1, ZTA counter 25.5, EBNA-1 inh 2.9, PP1 counter 23.4*, PP1 inh confirm 1.9 and PP5 counter -3.4.
O=C(Nc1nc(-c2ccccn2)cs1)C1CCCC1 was read as PP5 primary -0.9, HCV core dimer 5.2, ZTA counter 6.8, EBNA-1 inh 7.3 and PP1 counter 11.5.
For Cc1ccc(C(=O)Nc2nc(-c3ccccn3)cs2)s1 the results were PP5 primary 4.9, ZTA counter -6.1, PP1 counter 33.8*, PP1 inh confirm 32.5* and PP5 counter -1.4.
NS(=O)(=O)c1ccc(N=Nc2c(=O)[nH]n3c(=O)c4c([nH]c23)CCCC4)cc1 was read as PP5 primary 2.5, HCV core dimer -25.7, ZTA counter 14.9, EBNA-1 inh -9.5 and PP1 counter 3.5.
For O=c1c2c3c(sc2n(CCN2CCCC2)c(=O)n1Cc1ccco1)CCCCC3 the results were PP5 primary 1.2, HCV core dimer 6.2, ZTA counter -3.3, EBNA-1 inh 4.4 and PP1 counter 4.5.
For Cc1ccc(/C(O)=C2/C(=O)C(=O)N(c3ccccn3)C2c2cccc([N+](=O)[O-])c2)cc1 (stereo not given) the results were PP5 primary 0.3, HCV core dimer 9.2, ZTA counter -10.2, EBNA-1 inh 6.3, PP1 counter 18.3*, PP1 inh confirm 8.7 and PP5 counter -4.8.
O=C(Nc1nc(-c2nc3ccccc3s2)cs1)c1ccco1 was read as PP5 primary 2.9, HCV core dimer -39.2, ZTA counter -3.7, EBNA-1 inh 6.4, PP1 counter 23.4*, PP1 inh confirm 25.9* and PP5 counter -2.5.
`Cc1c(C(=O)OC2CCCC2)[nH]c2c1C(=O)CC(c1ccco1)C2` (stereo not given) gave PP5 primary 2.1, HCV core dimer 16.8, ZTA counter 2.6, EBNA-1 inh 8.2 and PP1 counter -3.3.
Screening COC(=O)N/N=C/c1cc(N=Nc2ccccc2Cl)ccc1O returned PP5 primary -0.4, HCV core dimer 4.6, ZTA counter -6.2, EBNA-1 inh -9.9, PP1 counter 18.9*, PP1 inh confirm 24.8* and PP5 counter 0.5.
